Reference: PMC6431230 (Proceedings of the National Academy of Sciences of the …, 2019)
pIC50: −log10 of the molar value. Bridge positions count the residues as written; N and C are the ends. Square brackets hold non-standard residues; d marks the D form. Ends that are not written are not given here. Peptide text beside a SMILES is read from it. Orn = NCCC[C@H](N)C(=O)O; Mpa = O=C(O)CCS

Tests used:
ants = assay: Effect of injected DMSO on ant survivability; assay type: in vivo, Camponotus fellah
[1] = biological target: T1, oxytocin receptor (human OXTR) (Homo sapiens, UniProt P30559); assay: Calcium assay; assay type: cell-based
T1 sequence (P30559 1-389): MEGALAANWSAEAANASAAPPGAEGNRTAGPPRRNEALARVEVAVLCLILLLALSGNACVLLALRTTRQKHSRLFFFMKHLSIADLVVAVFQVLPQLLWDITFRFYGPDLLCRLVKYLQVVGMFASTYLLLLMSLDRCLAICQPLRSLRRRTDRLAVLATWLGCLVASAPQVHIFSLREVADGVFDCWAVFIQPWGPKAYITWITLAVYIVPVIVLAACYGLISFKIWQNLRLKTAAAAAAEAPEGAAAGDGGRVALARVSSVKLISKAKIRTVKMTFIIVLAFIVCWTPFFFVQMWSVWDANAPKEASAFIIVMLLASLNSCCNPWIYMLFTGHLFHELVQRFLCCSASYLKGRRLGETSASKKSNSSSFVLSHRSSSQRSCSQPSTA

[2] = test system: cuticular hydrocarbons (CHCs); assay: Cuticular hydrocarbon quantification after antagonist injection; assay type: in vivo, Camponotus fellah; conditions: injection of 2 mM atosiban
Procedure, shortened: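 Workers were ice-anesthetized and injected with 1.5 µL into the abdomen through the intersegmental membrane. Dosing was 100 µM test compound in 1% DMSO, or 2 mM of the water-soluble antagonist. Controls were ant saline mixed with the matching solvent (DMSO 1:100; water 1:5). Normal, branched and total cuticular alkanes were then extracted and quantified.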

CYP4G1 expression = assay: CYP4G1 expression; assay type: in vivo, Camponotus fellah; conditions: 24 h
Procedure, shortened: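 Workers were chilled on ice and injected with 1.5 µL into the abdomen through the intersegmental membrane. Controls received ant saline mixed with water (1:10 for 1 mM, 1:5 for 2 mM). RNA was extracted 24 h post-injection. SYBR qRT-PCR on 200 ng total RNA used ef1a/rp2 references and per-experiment average scaling.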

inotocin receptor [3] = assay: TR-FRET; assay type: binding, Camponotus fellah; conditions: 10 nM labeled inotocin ligand, atosiban 1.95 µM to 2 mM
[4] = biological target: inotocin receptor (not stated (C. fellah or C. japonicus cDNA cloned)); assay: FRET or BRET
inotocin receptor [5] = assay: Calcium assay; assay type: cell-based, Camponotus fellah; conditions: CHO cells expressing inotocin receptor, Fluo-4 cytosolic calcium

C[S+](C)[O-] [DMSO]
Effect on ant survivability (ants; 1% DMSO): no effect on survivability
Effect on ant survivability (ants; 10% DMSO): high lethality

CCOc1ccc(C[C@H]2NC(=O)CCSSC[C@@H](C(=O)N3CCC[C@H]3C(=O)N[C@@H](CCCN)C(=O)NCC(N)=O)NC(=O)[C@H](CC(N)=O)NC(=O)[C@H]([C@@H](C)O)NC(=O)[C@H]([C@@H](C)CC)NC2=O)cc1 [atosiban] ([Mpa][dY](Et)ITNCP[Orn]G-NH2; disulfide 1-6 (inferred))
pIC50 [1]: 6.19
Quantity of normal alkanes vs control ([2]; P = 0.008): reduced quantities
Total quantity of alkanes vs control ([2]; P = 0.012): significantly lower
Quantity of branched alkanes vs control ([2]; P = 0.088): tendency for reduced
CYP4G1 expression vs control (CYP4G1 expression; 1 mM injected, P = 0.026): significantly down-regulated
CYP4G1 expression vs control (CYP4G1 expression; 2 mM injected, P = 0.0002): significantly down-regulated
IC50, decrease in FRET ratio (binding between inotocin and inotocin receptor) (inotocin receptor [3]): 58.8 µM

atosiban (peptide)
pIC50 [4]: 4.23

vasopressin (CYFQNCPRG-NH2; disulfide 1-6 (inferred); ends not checked; UniProt P01185 20-28, looked up)
Activation of inotocin receptor (inotocin receptor [5]): not
